Measured values taken from the EternaBench riboswitch data.

Tested on: MS2 coat protein
Test: apparent Kd, MS2 coat protein; higher = weaker binding; RNA-MaP array; FMN 200 µM where present
In short: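 Apparent Kd: the median of filtered binding-curve fits from single clusters. Designs were transcribed on Illumina sequencing-chip clusters by stalled E. coli RNA polymerase and titrated with SNAP-549-labelled MS2 coat protein from 0.7 or 1.5 nM, doubling to 3 µM, in 100 mM Tris-HCl pH 7.5, 80 mM KCl, 4 mM MgCl2, BSA, DTT, yeast tRNA and Tween-20. Each series ran without and then with constant ligand, and green signal was normalised to red-channel RNA signal and control-cluster median Fmax.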

[1] = designed as: OFF switch for flavin mononucleotide, no ligand
[2] = ligand present: flavin mononucleotide, designed as: OFF switch for flavin mononucleotide
[3] = designed as: ON switch for flavin mononucleotide, no ligand
[4] = ligand present: flavin mononucleotide, designed as: ON switch for flavin mononucleotide

Row | Sequence | apparent Kd [1] [nM] | apparent Kd [2] [nM] | apparent Kd [3] [nM] | apparent Kd [4] [nM]
1 | GACUGUCUAGGAUAUGCGACGUUUUACAUGAGGAUCACCCAUGUUGUCUGCGUGUGUGUGGCAGAAGGAGACAAAC | 13 | 19.9 |  | 
2 | AAAAAGGCAGGAUAUACAUGAGGAUCACCCAUGUAAAGAAAGAAAGAAGAAAGGGAAAGUAGAAGGGCCAAAAA | 38.2 | 46 |  | 
3 | CCACAGGUAGGAUAUGCUGGGUGGGAUAAAUAUUUCCUGAGACAUGAGGAUCACCCAUGUAGAAGGACCAAAAG | 18.3 | 16.1 |  | 
4 | GUAGCAAUCGGAGGAUAUUCAUAGCCGAAAGGCACAUGAGGAUCACCCAUGUGGCGAAAGCCUUGGGAGAAGGCCGAUUGCUAC |  |  | 324 | 18
5 | GGGAUGUCAGGAUAUCCAAAAGUCUGCCAAUACAGCAGACAGGAGAAGGGACAUGAGGAUCACCCAUGUAAAGA | 39.5 | 107 |  | 
6 | UUAAAUCAUGUAGGAUAUGCAUGGCGAAGCUACGCAGAAGGACAUGAGGAUCACCCAUGUUAUAGCUACCCAGUUCGGUGGCAA | 96.1 | 221 |  | 
7 | UUAAAUCAUGUAGGAUAUGCAUGGCGAAGCUACGCAGAAGGACAUGAGGAUCACCCAUGUUAAAGCUACCGGAUACGGUGGCAA | 109 | 195 |  | 
8 | CUUUCGUGAGGAUAUGUGGCUUCGAUCGUGAGAUCGAGGCUACAGAAGGCACAUGAGGAUCACCCAUGUUCCUC | 38.8 | 487 |  | 
9 | GUGAACCGUAGGUCGCUGGCUGCACAGGAUAUGAAGGCGUACAUGAGGAUCACCCAUGUUCCCUAUCAGAAGGGUGACAGGAAA |  |  | 14.8 | 8.85
10 | GUAGCAAUCGGAGGAUAUUCAUGAUACAUGAGGAUCACCCAUGUUAAUAUGGGAGAAGGCCGAUUGCUACAAGAGCGAAAGCUC |  |  | 47.9 | 8.05
11 | ACAUACAUUCGAGGAUAUCGGUGAUUAAUUUUACGAGAAGGCGAUUUAAGGCAUAAUGCUUUAGACAUGAGGAUCACCCAUGUA |  |  | 72.9 | 34.4
12 | GGCGAACAGGCUAACAUGAGGAUCACCCAUGUGGACUCAUGGUAGGAUAUGCUGUACUUUGUACAGCAGAAGGGCCGGUGAGCC |  |  | 54.4 | 315
13 | ACAGUAUAUGUAGGAUAUCGUUGGUUAGAUAGGCGAGAAGGGCAUAGUACAUGAGGAUCACCCAUGUGUUGGUCCUCGCAGAAA | 454 | 237 |  | 
14 | CUUGUGUUAGGAUAUGCGCCCUGAAGUGGAAGGGCCAGAGAGCAGAAGGGACAUGAGGAUCACCCAUGUGUGAC | 79.7 | 125 |  | 
15 | AAUAACAGAGGAUAUACUGUUUUAUGUGUUUAUUGUUUUGAACAUGAGGAUCACCCAUGUAGAAGGCUGAAUAA | 22.6 | 23.2 |  | 
16 | AGAUGUACCUAGGAUAUCCGUCGAAUUGGACUAGGAGAAGGAGGUACAUGAGGAUCACCCAUGUAUGACUCCUG | 10.5 | 13.1 |  | 
17 | AACCCUUGUGUUAGGAUAUGUCACUACCAUAUGCGACAGAAGGAACAUGAGGAUCACCCAUGUGAGUUAGCCAA | 42.8 | 91.1 |  | 
18 | CGGUCACAUGAGGAUCACCCAUGUACCUACCCGAUGAAGUCGCAGGAUAUCCAUUACUUUACGUAGGAGAAGGGUGACGCUCGC |  |  | 49.7 | 79.3
19 | AUAUUGUGAGGAUAUGAACAUAGUAUCGAAAGAUACUAAGUUCAGAAGGCACAUGAGGAUCACCCAUGUUUCUC | 70.2 | 738 |  | 

Row | Sequence | apparent Kd [1] [nM] | apparent Kd [2] [nM] | apparent Kd [3] [nM] | apparent Kd [4] [nM]
20 | UAAAAGCUAGGAUAUACAUGAGGAUCACCCAUGUCACGGGUGCCACACCGAAAGGUGCGUAGAAGGAGCCCAAA | 38.6 | 103 |  | 
21 | GUGCCUUGGGAGAAGGUUAUUAGCAAAGCUAUUAAAGGAUAUUCAUACCGGAAACGGACAUGAGGAUCACCCAUGUGGCACAAA |  |  | 1630 | 122
22 | ACAUGAGGAUCACCCAUGUUAUCUGGGACUUCAAUUAUUUCUAGAAGGCUGUUUACUUGUUAGUCAGAGGAUAUAGAAUUAAAU | 31.1 | 32.3 |  | 
23 | CUAGUAUAUCAGGAUAUGAUAAUGUGUAGUAUAUCAGAAGGGAUGACAUGAGGAUCACCCAUGUUAAGGGAUGA | 58.1 | 118 |  | 
24 | CUGAGCAAUGUAGGAUAUCGACUGGAUAACAGUCGAGAAGGACAUGAGGAUCACCCAUGUCAAUGAGUGAAUAAUAAAGCUCAG | 20.4 | 118 |  | 
25 | UCUUAUUGCAAGGAUAUGCAAAUUAUUAUUAAAGCAGAAGGUGCAACAUGAGGAUCACCCAUGUUUCCGGGAAA | 25.2 | 104 |  | 
26 | AAUUGGAUCCAGAAGGCAUGGACGACCCGUCACAUUAACAUGAGGAUCACCCAUGUAUAAAGACAUGAGGAUAUGGAUCCUAAA |  |  | 25.7 | 7.99
27 | UUCAUGUUGCGAGGAUAUCGUGUUAACAUGAGGAUCACCCAUGUAUAGGUUUAUUAAUUAGUUUUCGAGAAGGCGCUUUUAGUA |  |  | 215 | 158
28 | CUUUUGUCAGGAUAUGAGUAGUAGAACAAUAGUACUACUACUCAGAAGGGACAUGAGGAUCACCCAUGUUCCUC | 16.6 | 50.5 |  | 
29 | UUAAAUCAUGUAGGAUAUGCAUGGCGAAGCUACGCAGAAGGACAUGAGGAUCACCCAUGUUAUAGCUACCGAUAAAGGUGGCAA | 84.3 | 214 |  | 
30 | CUGUAAGAUGUAGGAUAUACAAUAAUAUUGUUAGUAGAAGGACAUGAGGAUCACCCAUGUAUAUAAAUUUUAAAUACUUUUGUG | 40.8 | 31.5 |  | 
31 | UAUCCACAUGAGGAUCACCCAUGUCAGGAUAUUAGAUCUAUAUAUACAUAUAAUUAUUUAAGAAGGGACACUAA | 11.5 | 11.8 |  | 
32 | AUAUAAUAUCAGGAUAUGACUAGCUUCGGCUAGUCAGAAGGGAUGACAUGAGGAUCACCCAUGUGAUCAUAUAU | 35.7 | 153 |  | 
33 | GCAUGCGAUAAUAUGUCUGAGGGCAGAAGGCACAUGAGGAUCACCCAUGUAACGAUCUCUUCAAGUGAGGAUAUGUGCUCAUUG | 34 | 85.2 |  | 
34 | AACAAUGGUUAACAUGAGGAUCACCCAUGUUGGAAGCCUUCACAGGAUAUGUAGCGGGCAUACGCACAGAAGGGUGAUCGCGGU |  |  | 37.5 | 32.6
35 | AGUUGGCGAGGAUAUACAUGAGGAUCACCCAUGUGAGAGAAAAAAGUGAGAAAGAAAAGUAGAAGGCGCUGACA | 45.3 | 217 |  | 
36 | UUUUUACUUGCAGGAUAUGGAGACAUGAGGAUCACCCAUGUAUGAUAAGCUAAAUUAUGCUGUGGCCAGAAGGGUAUUGUUCUU |  |  | 72 | 52.9
37 | CCAGAGGUCACAGGAUAUGACUCGUCCAAUUGGUCAGAAGGGUGAAUCACAUUAUGUAUACAUGAGGAUCACCCAUGUCCUACG |  |  | 64.4 | 165
38 | CCUGUACAUGAGGAUCACCCAUGUUAGGAUAUCUCGCCGUCGGCUUGCCGACGGUAUUAGAGAAGGGACAAGGG | 32.3 | 37.6 |  | 

Row | Sequence | apparent Kd [1] [nM] | apparent Kd [2] [nM] | apparent Kd [3] [nM] | apparent Kd [4] [nM]
39 | AUUUAUGUUGAGGAUAUGCUAAAAUGUAUAGUUGCAGAAGGCGACACAUGAGGAUCACCCAUGUUCAUGGAAUU | 37 | 43.7 |  | 
40 | AGUGACGACACAGGAUAUGCUGGACUUUGUCCAGCAGAAGGGUGUUAACAUGAGGAUCACCCAUGUAUCGUCACCAAAUUUAAU |  |  | 628 | 34.1
41 | GCGUACAUAUCAGGAUAUCAUUGAAUGGAUUAACUCAGUGAAUACAUGAGGAUCACCCAUGUGCUUGAGAAGGGAUUACUACGC | 14.7 | 69.9 |  | 
42 | GGGACCAACACAGGAUAUGCUAUCCUUUGGGUAGCAGAAGGGUGAAACAUGAGGAUCACCCAUGUGGUUCCAGGGCGUGAGCCC |  |  | 1580 | 99.6
43 | AACAGUACAGGAUAUACAUGAGGAUCACCCAUGUGAGAAUUAAGUGGCGUACCACAAUGUAGAAGGGUACUGGA | 77.4 | 65.5 |  | 
44 | UAUAAACAUGAGGAUCACCCAUGUAAUAAUAUGGGAGGAUAUCAGAAUUUAUUUAUUUAAUGAGAAGGCCUAAUAU |  |  | 627 | 43.2
45 | UUUGUGUGAGGAUAUUAAUUGCAAGCGAAUAGGCUUGUGAUUGAGAAGGCACAUGAGGAUCACCCAUGUUCCUU | 18.1 | 151 |  | 
46 | ACUAUACGAGGAUAUGCUGUCAAUACUCCGGAGUUAGUAUGACAUGAGGAUCACCCAUGUAGAAGGCGUAUACU | 26.7 | 19.6 |  | 
47 | CGGCCGGGCCGAGGAUAUAAGUCUAGGACAUGAGGAUCACCCAUGUAUGUCUUAGAAGGCGGCCCGGCCAGCCUGUUACAGGCA |  |  | 31.2 | 5.85
48 | AAUUACAGAUAAGGAUAUUGACAUGAGGAUCACCCAUGUAUUUGGGAAUGUUUACUGAAUUCUUACGAGAAGGUAUACGUACUU | 123 | 87 |  | 
49 | UGUUGUAUUACAGGAUAUCUAUUGAUUUUAUUUAGAGAAGGGUAUUCACAUGAGGAUCACCCAUGUAUAUACGAGGAAGUUGUG |  |  | 54.6 | 62.7
50 | AACACACAUGAGGAUCACCCAUGUAAAAUUUAGCAAGGAUAUGGGUGCCGUAAUCGGUUACCAGAAGGUGCCUCAC |  |  | 103 | 59.8
51 | AAAGGACAUGAGGAUCACCCAUGUGAGGAUAUGCUCUACGAACGAAUACACAUGAGAAGCAGAAGGCACAUAAG | 151 | 247 |  | 
52 | AAUGUACGAGGAUAUACAUAGAUACAGAUACAUGUAGACGUACAUGAGGAUCACCCAUGUAGAAGGCGUACAUA | 178 | 73.8 |  | 
53 | AGAAACUACGAGAAGGACAUGUGGAAAACCGCAAACAUGAGGAUCACCCAUGUAGGAUAUCGUAGUUUCAGGAUCGUGAGAUCA | 772 | 148 |  | 
54 | CUUUUGGGAGGAUAUACAUGAGGAUCACCCAUGUGGUCGUGACCAAGUAAGCGCACUCGUAGAAGGCCCACGAC | 66.7 | 98 |  | 
55 | CGUAUGUCAGGAUAUGCGUAUGCCGCCCAGGACAGGCGGCAGCAGAAGGGACAUGAGGAUCACCCAUGUUCGGG | 68.3 | 59.5 |  | 
56 | ACAUGAGGAUCACCCAUGUUUGCAUAGGAUAUUGAGGAUUAGGGAUGUUUUUUUGGAUUUGCCCACAAGAAGGAUGUAUGUUUU |  |  | 8.56 | 7.96
